HNF4A DNA FP – change in binding of human HNF4 alpha to DNA; P41235; HNF4a-FITC DNA binding, fluorescence polarization, 1 h; activity change, % at 10 µM; actives 0.3% (n = 360,000); AID 1224865; in the data active = activity change above about 30%, passing the limit was not always enough
Rpn11 block – blocks the human proteasome subunit Rpn11. O00487. human 26S proteasome, Ub4-pepOG fluorescence polarization; 20S core pre-blocked with epoxomicin. inhibition, % at 20 µM. actives 0.59% (n = 360,000). AID 588493;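 active = inhibition at 20 µM, scaled to each plate's controls, above about 33%, limit read from the data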
Target sequence (O00487 whole entry, looked up): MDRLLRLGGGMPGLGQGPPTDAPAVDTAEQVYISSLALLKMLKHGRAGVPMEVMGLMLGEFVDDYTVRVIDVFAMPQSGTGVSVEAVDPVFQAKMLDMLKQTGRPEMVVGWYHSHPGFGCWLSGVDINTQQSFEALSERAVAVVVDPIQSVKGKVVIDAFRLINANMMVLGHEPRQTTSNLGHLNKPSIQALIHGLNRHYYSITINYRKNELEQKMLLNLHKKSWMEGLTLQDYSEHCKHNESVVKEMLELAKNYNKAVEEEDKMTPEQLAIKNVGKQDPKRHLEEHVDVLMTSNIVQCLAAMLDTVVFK
TPT1 inhibitor – C. albicans TPT1 enzyme inhibition | recombinant caTPT1, FP RNA substrate dephosphorylation | inhibition, % at 5 µM | actives 0.81% (n = 300,000);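 active = inhibition above the mean of all tested compounds plus 3 SD, set per screening campaign, cut at about 24% in these data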;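 note: plate controls were DMSO alone for no effect and ferristatin control at 100 nM for full effect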
aDG glyco act – alpha-DG glycosylation activation; activation, % at 10 µM; actives 0.22% (n = 360,000); Pro5-aDG cells, alpha-DG glycosylation AlphaScreen (IIH6); 0% Pro5, 100% B10-LARGE cell signal;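 active = activation of at least 8% versus controls, or a plate z-score of at least 8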;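 note: Pro5 are CHO cells carrying HIG-tagged alpha-DG that lacks glycosylation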
Xi reactivation – activators of X-chromosome reactivation in mouse fibroblasts | AID 743238 | activation, % at 7.58 µM | XiGFP mouse fibroblasts, % GFP-positive cells imaging, 3 d; cells co-treated with 5-aza-dC sensitizer; scaled so ellipticine positive control = 100% | actives 0.055% (n = 360,000);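 active = mean normalized replicate activation at least 10% and every replicate at or above 10%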;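 note: 0% = median of on-plate neutral control wells and 100% = ellipticine 6 µM median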
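System: 68-5-11 XiGFP fibroblast line; Timing: 3 days compound exposure; Compound dosing: one concentration, pinned; Benchmarks: positive control ellipticine, 6 µM final; Buffer or medium: DMEM containing 5-aza-dC.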
CSN deneddyl inh – CSN deneddylation inhibition. Purified CSN, SCF-Nedd8-OG deneddylation, fluorescence polarization. actives 0.38% (n = 360,000). inhibition, % at 12.5 µM. AID 651999. Q92905;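 active = pattern-corrected inhibition above about 35%, with an unprinted fluorescence ratio check between 0.5 and 1.5, limit read from the data, passing the limit was not always enough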;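 note: 0% = enzyme with substrate and 100% = substrate without enzyme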
Target sequence (Q92905 whole entry, looked up, one chain of several): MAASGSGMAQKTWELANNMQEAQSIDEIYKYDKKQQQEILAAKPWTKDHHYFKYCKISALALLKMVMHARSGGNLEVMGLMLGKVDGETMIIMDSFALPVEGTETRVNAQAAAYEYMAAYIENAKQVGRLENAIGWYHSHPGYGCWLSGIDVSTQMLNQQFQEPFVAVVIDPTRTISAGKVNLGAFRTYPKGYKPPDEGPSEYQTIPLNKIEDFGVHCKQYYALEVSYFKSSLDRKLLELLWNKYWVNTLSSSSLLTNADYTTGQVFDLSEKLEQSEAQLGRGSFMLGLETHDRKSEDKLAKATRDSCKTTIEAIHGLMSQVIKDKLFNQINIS
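test system = HEK293T-derived human Csn5 enzyme | amount = 0.24 nM Csn5 enzyme, final concentration | medium = Tris/NaCl/DTT buffer, pH 7.5 | schedule = 90 min reaction at room temperature | signal = FP | evaluation = inhibition of Csn5 cleavage, % | compound dosing = single dose of 12.5 µM compound with 0.25% DMSO | probe or stimulus = 10 nM SCFSkp2-Nedd8OG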
The depositor's hits bear a star; · = not tested or not shown; ! = not active in a repeat. Hits are enriched below; roughly 1.3% of the tested compounds scored in any of these assays.

SMILES	HNF4A DNA FP	Rpn11 block	TPT1 inhibitor	aDG glyco act	Xi reactivation	CSN deneddyl inh
O=C(O)c1cc(N/N=C/c2ccc(-c3ccc(F)cc3)o2)ccc1Cl	-1	9	0	0	0	1
Oc1ccc(/C=N/Nc2ccnc3cc(Cl)ccc23)cc1O	-3	-5	2	0	0	3
O=C1NC[C@H](CC2CCCCC2)N(CCc2cccc3ccccc23)C1=O	13	·	·	0	0	60*
O=C(c1ccc(-c2ccccc2)cc1)N1CCN(c2ccc3c(c2)C2CC3CCN2C(=O)OCc2ccccc2)CC1 (stereo unspecified)	-6	-1	·	0	0	113*
CC(=O)NN1C(=O)/C(=C\c2ccc(C)cc2)SC1=S	3	-1	-1	0	·	-1
COCC(=O)N[C@H]1CC[C@H](CC(=O)N2CCCCC2)O[C@@H]1CO	·	·	·	·	0	·
COc1cc2c3nnc(-c4ccc(F)cc4)c-3cn(Cc3cccc(C)c3)c2cc1OC	13	-15	-23	0	82*	-73
Cc1nnc(SCC2=C(C(=O)O)N3C(=O)C(NC(=O)COc4ccccc4)C3SC2)s1 (stereo unspecified)	-1	1	·	0	0	5
CCOC(=O)c1cc(-c2cccs2)nc2onc(C)c12	-3	-1	2	0	·	4
C(C#CCCCCCCCCC[n+]1ccccc1)#CCCCCCCCCC[n+]1ccccc1	77*	-26	-4	5	·	35*!
CCOC(=O)/C=c1/s/c(=C\c2c(OC)ccc3ccccc23)c(=O)n1CC(=O)NCC1CCCO1 (stereo unspecified)	15	·	·	0	1	10
CC1=NN2C(=N)/C(=C\c3ccc(SCc4ccccc4)o3)C(=O)N=C2S1	5	-2	14	0	·	8
C[C@@H]1CN([C@H](C)CO)C(=O)c2cc(C#CC3CCCC3)cnc2O[C@@H]1CN(C)C(=O)C1CC1	·	·	·	·	0	·
COc1ccc(N(CC(=O)N/N=C/c2ccc(-c3ccc([N+](=O)[O-])cc3)o2)S(=O)(=O)c2ccc(C)cc2)cc1	35	·	5	1	0	28
C[C@@H]1CCCCO[C@@H](CN(C)C(=O)Nc2ccc(F)cc2)[C@H](C)CN([C@H](C)CO)C(=O)c2cc(NC(=O)CCC(F)(F)F)ccc2O1	·	·	·	·	0	·
CC1(C)Cc2c(c(N3CCOCC3)nc3sc(C(=O)Nc4ccc(Cl)cc4)c(N)c23)CO1	2	8	3	0	0	-4
C#CCOCCOCCOCCNc1nc(N2CCN(C(=O)CCCCCCCCCCNC(=O)Cn3cc(CCCCCN)nn3)CC2)nc(N2CCN(C(=O)CCCCCCCCCCNC(=O)Cn3cc(CCCCCN)nn3)CC2)n1	38*	17	-6	0	·	60*
Cc1ccc2c(C)nc(/N=C(\N)NC(=O)N3c4ccccc4Sc4ccccc43)nc2c1	4	1	0	0	0	2
COc1ccc2c3c([nH]c2c1)[C@H](CO)N(Cc1ccc(F)cc1)CC31CN(C(=O)NC(C)C)C1	·	·	·	·	0	·
Cc1sc(NC(=O)CN2CCCC2)nc1-c1ccc2c(c1)CCN2C(=O)c1cccc(F)c1	6	2	0	2.7*	0	0
COc1cccc(-n2nc3c(-n4ncc(C#N)c4N)nnc(C)c3c2C)c1	6	7	1	0	·	58*
Cc1cccc(-c2ccc([C@@H]3[C@H](CO)N4C(=O)CN(C(=O)c5cnccn5)C[C@@H]34)cc2)c1	·	·	·	·	0	·
CC(C)(C=O)C1=CC(=O)c2ccccc2C1=O	-5	0	-1	0	18*	0
Cc1ccc(C23CC4CC(CC(CN)(C4)C2)C3)cc1	2	3	·	9.5*	0	-1
NC(=O)C1=C(N=C2CCCCC2)CCCC1	-1	3	·	0	0	53*
SMILES	HNF4A DNA FP	Rpn11 block	TPT1 inhibitor	aDG glyco act	Xi reactivation	CSN deneddyl inh
O=C1CC(N2C(=O)/C(=C/C=C/c3ccccc3)SC2=S)C(=O)N1c1ccccc1 (stereo unspecified)	19	·	78*	0	0	3
C[C@@H]1CCCCO[C@H](CN(C)Cc2ccccc2)[C@H](C)CN([C@H](C)CO)C(=O)c2cc(NS(=O)(=O)c3ccc(F)cc3)ccc2O1	·	·	·	·	0	·
COc1ccc(NS(=O)(=O)c2cccc(C(=O)NCc3ccco3)c2)cc1	-3	0	0	0	0	4
CN(C)c1cc[n+](CC(=O)c2ccc(-c3ccccc3)cc2)cc1	1	-2	0	0	0	-2
CC(=O)[C@@]1(O)Cc2c(O)c3c(c(O)c2[C@H](O[C@H]2C[C@H](N)[C@H](O)[C@H](C)O2)C1)C(=O)c1ccccc1C3=O	-97	-116	·	-1	109*	-76
C/C=C/c1ccccc1[C@H]1[C@@H](CO)N(C(=O)CN2CCOCC2)[C@H]1C#N	·	·	·	·	0	·
CC(C)CC#Cc1ccc([C@H]2[C@H](CO)N3CCCCN(S(=O)(=O)c4ccc(F)cc4)C[C@@H]23)cc1	·	·	·	·	0	·
COc1cc(OC)cc(C(=O)Nc2cccc(C(C)=O)c2)c1	-2	-8	1	0	·	-1
CCCCC12CN3CCN(CC(C3)/C1=N\NC(=O)Nc1ccccc1)C2	3	-3	0	0	·	42*
COc1cc(C(C)=O)ccc1OCC(O)CN1CCN(c2c(C)cccc2C)CC1 (stereo unspecified)	45*	-3	6	0	0	-3
CCN(Cc1ccccc1)C(=S)Nc1cc(C(=O)OC)ccc1C(=O)OC	33*	0	3	0	0	2
O=C1NC[C@@H](Cc2ccc(O)cc2)N(CCc2cc(C(F)(F)F)cc(C(F)(F)F)c2)C1=O	-1	·	·	0	0	98*
NNc1nc2c(-c3cccc(C(F)(F)F)c3)nnn2c2ccccc12	36*	·	·	0	0	18
O=C(OCC(=O)N1CCN(C(=O)c2ccco2)CC1)c1ccc(S(=O)(=O)N2CCCCC2)cc1	50*	-3	0	0	·	-1
Cc1cccc(NC(=O)Nc2ccc3c(c2)C(=O)N(C)[C@H]2CC[C@@H](CC(=O)O)O[C@@H]2CO3)c1	·	·	·	·	0	·
CC1(C(=O)NS(=O)(=O)Cc2cccc(Cl)c2)CCN1C(=O)Cc1cccs1 (stereo unspecified)	4	-6	·	0	0	71*
c1coc(-c2nnc3sc(Cc4cccs4)nn23)c1	-8	-19	3	0	·	35*
CCOC(=O)N1CCc2c(sc(NC(=O)c3ccc(S(=O)(=O)N4CCCC4)cc3)c2C#N)C1	23	50*	20	0	0	16
CC(C)CC#Cc1ccc2c(c1)O[C@@H](CN(C)C(=O)c1cnccn1)[C@H](C)CN([C@H](C)CO)S2(=O)=O	·	·	·	·	-2	·

Screens from PubChem BioAssay.
